Source: ChEMBL document CHEMBL3808299 (J Med Chem, 2016)
Calls of active or inactive are those of the source. No cut-off for these calls is given here.

Columns and labels:
[1] = Inhibition of hedgehog pathway in mouse C3H10T1/2 cells assessed as downregulation of Gli1 mRNA expression after 24 hrs by qPCR method; type: cell-based; settings: C3H 10T1/2, 24 h
How it was run: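 Hh-ligand-stimulated C3H10T1/2 cells (recombinant mouse Sonic Hedgehog C25II) were exposed to a concentration series of compound for 24 h. Gli1 mRNA was read by qPCR. IC50 is the mean ± SEM of at least two separate experiments in triplicate.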

[2] = Inhibition of hedgehog pathway in mouse ASZ cells assessed as downregulation of Gli1 mRNA expression after 48 hrs by qPCR method; type: cell-based
How it was run: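 ASZ murine BCC cells, whose Hh signaling is constitutively active through a heterozygous PTCH1 mutation, got no added agonist. They were treated with a concentration series for 48 h and Gli1 mRNA was quantified by qPCR. IC50 is the mean ± SEM of at least two separate experiments in triplicate.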

[3] = test system: HUVEC; experiment: Antiproliferative activity against HUVEC assessed as inhibition of VEGF induced cell proliferation after 72 hrs by MTS assay; type: functional; settings: Homo sapiens
How it was run: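 HUVECs were seeded at 3,000 cells/well, attached overnight, then treated with varying drug concentrations. Metabolic activity was read with MTS/PMS after 72 h. GI50 is the mean ± SEM of at least two separate experiments run in triplicate.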

[4] = Antiproliferative activity against mouse MERP MB cells assessed as cell growth inhibition using methyl-[3H]thymidine after 48 hrs by liquid scintillation spectrophotometry; type: functional; settings: Medulloblastoma cell
How it was run: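 Primary MB cells isolated from Math1-Cre-ER;Ptc fl/fl (MERP) mouse tumours were cultured in vitro and exposed to compound for 48 h to measure proliferation. GI50 is the mean ± SEM of at least two separate experiments in triplicate.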

[5] = Inhibition of hedgehog pathway in mouse C3H10T1/2 cells assessed as Gli1 mRNA expression at 1 uM after 24 hrs by qPCR method; type: cell-based; design: scale not given: the % may be the effect or the level left; settings: C3H 10T1/2
How it was run: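 C3H10T1/2 mouse embryonic fibroblasts were stimulated with recombinant mouse Sonic Hedgehog (C25II) and co-treated with compound at 1 μM for 24 h. Endogenous Gli1 mRNA was measured by qPCR and expressed as % of the Hh-ligand-only control (100%).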

[6] = test system: HUVEC; experiment: Antiangiogenic activity against HUVEC assessed as inhibition of total tube length at 10 uM after 16 hrs by inverted microscopy; type: functional; settings: Homo sapiens
How it was run: (§1)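 HUVECs in M199 with 1% FBS and penicillin/streptomycin, 50,000 cells per well, on Matrigel diluted 1:1 with DMEM and set at 37°C. Cells attached for 20-30 min, then got DMSO, suramin (10 uM) or drug at 10, 1 or 0.1 μM for 16 h. Eight phase-contrast fields per well were imaged. Total tube length and junctions were scored relative to DMSO (100%). Each assay was repeated at least three times.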

[7] = test system: HUVEC; experiment: Antiangiogenic activity against HUVEC assessed as inhibition of total tube junctions at 10 uM after 16 hrs by inverted microscopy; type: functional; settings: Homo sapiens; how it was run: as §1
[8] = Inhibition of hedgehog pathway in mouse MERP MB cells assessed as downregulation of Gli1 mRNA expression after 48 hrs by qPCR method; type: cell-based
How it was run: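 Primary medulloblastoma cells from Math1-Cre-ER;Ptc fl/fl mice were incubated with compound for 48 h. Gli1 mRNA was measured by qPCR. IC50 is the mean ± SEM of two separate experiments.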

[9] = test system: HUVEC; experiment: Antiangiogenic activity against HUVEC assessed as inhibition of total tube length at 1 uM after 16 hrs by inverted microscopy; type: functional, cell-based; settings: Homo sapiens; how it was run: as §1
[10] = test system: HUVEC; experiment: Antiangiogenic activity against HUVEC assessed as inhibition of total tube junctions at 1 uM after 16 hrs by inverted microscopy; type: functional, cell-based; settings: Homo sapiens; how it was run: as §1
[11] = Inhibition of hedgehog pathway in mouse Shh-Light2 cells after 46 hrs by luciferase reporter gene assay; type: cell-based; settings: Shh Light2, 46 h
[12] = test system: HUVEC; experiment: Antiproliferative activity against HUVEC assessed as inhibition of VEGF induced cell proliferation using methyl-[3H]thymidine after 36 hrs; type: functional, cell-based; settings: Homo sapiens
[13] = target: Cytochrome P450 3A4 (Homo sapiens, UniProt P08684); experiment: Inhibition of CYP3A4 in human liver microsomes using testosterone as substrate after 10 mins by LC/MS/MS analysis; type: ADME
Cytochrome P450 3A4, sequence (P08684 whole entry): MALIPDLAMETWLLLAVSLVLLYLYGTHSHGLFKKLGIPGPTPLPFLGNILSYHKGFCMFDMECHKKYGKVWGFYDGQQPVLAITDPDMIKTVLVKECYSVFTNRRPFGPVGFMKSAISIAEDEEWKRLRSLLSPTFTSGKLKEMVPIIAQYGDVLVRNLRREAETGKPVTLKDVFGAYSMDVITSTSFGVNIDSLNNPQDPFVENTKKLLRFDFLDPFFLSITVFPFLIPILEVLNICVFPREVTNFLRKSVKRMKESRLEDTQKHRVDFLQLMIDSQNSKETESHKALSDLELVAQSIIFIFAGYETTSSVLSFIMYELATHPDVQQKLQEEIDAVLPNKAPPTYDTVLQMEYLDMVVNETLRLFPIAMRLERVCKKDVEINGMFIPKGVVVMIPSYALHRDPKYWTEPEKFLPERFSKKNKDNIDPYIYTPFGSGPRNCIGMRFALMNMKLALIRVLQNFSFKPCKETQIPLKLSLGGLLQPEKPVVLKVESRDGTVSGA

| SMILES | IC50 [1] | IC50 [2] | GI50 [3] | Activity [5] | further results |
| --- | --- | --- | --- | --- | --- |
| CCCn1ncn(-c2ccc(N3CCN(c4ccc(OC[C@@H]5CO[C@@](C)(c6ccc(Cl)cc6Cl)O5)cc4)CC3)cc2)c1=O | 4100 nM | 1300 nM | 26500 nM | – | – |
| CCCn1ncn(-c2ccc(N3CCN(c4ccc(OC[C@H]5CO[C@](C)(c6ccc(Cl)cc6Cl)O5)cc4)CC3)cc2)c1=O | > 10000 nM | 200 nM | 84100 nM | – | GI50 [4]: 22400 nM |
| O=c1[nH]ncn1-c1ccc(N2CCN(c3ccc(OCC4COC(Cn5cncn5)(c5ccc(Cl)cc5Cl)O4)cc3)CC2)cc1 (stereo not given) | 43 nM | 120 nM | 5800 nM | 1.1% | – |
| CC[C@H](C)n1ncn(-c2ccc(N3CCN(c4ccc(OCC5COC(Cn6cncn6)(c6ccc(Cl)cc6Cl)O5)cc4)CC3)cc2)c1=O (stereo not given in full) | 160 nM | 140 nM | 2500 nM | 6.9% | – |
| CCCn1ncn(-c2ccc(N3CCN(c4ccc(OC[C@@H]5CO[C@](C)(c6ccc(Cl)cc6Cl)O5)cc4)CC3)cc2)c1=O | > 10000 nM | 1400 nM | 49900 nM | – | – |
| CCC(C)n1ncn(-c2ccc(N3CCN(c4ccc(OCC5COC(C)(Cn6cncn6)O5)cc4)CC3)cc2)c1=O (stereo not given) | – | – | 18400 nM | 61.4% | – |
| CCC(C)n1ncn(-c2ccc(N3CCN(c4ccc(OCC5COC(C)(C)O5)cc4)CC3)cc2)c1=O (stereo not given) | – | – | > 100000 nM | 71.4% | – |
| CC[C@H](C)n1ncn(-c2ccc(N3CCN(c4ccc(OC[C@@H]5CO[C@@](C)(c6ccc(Cl)cc6Cl)O5)cc4)CC3)cc2)c1=O | 470 nM | 380 nM | 18300 nM | – | – |
| O=[N+]([O-])c1ccc(N2CCN(c3ccc(OCC4COC(Cn5cncn5)(c5ccc(Cl)cc5Cl)O4)cc3)CC2)cc1 (stereo not given) | 130 nM | 90 nM | 8400 nM | 1.5% | – |
| CC[C@@H]([C@H](C)O)n1ncn(-c2ccc(N3CCN(c4ccc(OC[C@@H]5CO[C@@](Cn6cncn6)(c6ccc(F)cc6F)C5)cc4)CC3)cc2)c1=O [POSACONAZOLE] | 140 nM | 540 nM | 1600 nM | – | – |
| CCCn1ncn(-c2ccc(N3CCN(c4ccc(OC[C@H]5CO[C@@](C)(c6ccc(Cl)cc6Cl)O5)cc4)CC3)cc2)c1=O | > 10000 nM | 540 nM | 24900 nM | – | – |
| CCC(C)n1ncn(-c2ccc(N3CCN(c4ccc(OCC5COC(Cn6cncn6)(c6ccccc6)O5)cc4)CC3)cc2)c1=O (stereo not given) | 420 nM | 450 nM | 8300 nM | 13.1% | – |
| CCC(C)n1ncn(-c2ccc(N3CCN(c4ccc(O)cc4)CC3)cc2)c1=O (stereo not given) | – | – | > 100000 nM | 45.7% | – |
| Nc1ccc(N2CCN(c3ccc(OCC4COC(Cn5cncn5)(c5ccc(Cl)cc5Cl)O4)cc3)CC2)cc1 (stereo not given) | 160 nM | 120 nM | 42700 nM | 6.1% | GI50 [4]: 900 nM |
| Cc1ccc(C(=O)Nc2ccc(S(=O)(=O)O)c3cc(S(=O)(=O)O)cc(S(=O)(=O)O)c23)cc1NC(=O)c1cccc(NC(=O)Nc2cccc(C(=O)Nc3cc(C(=O)Nc4ccc(S(=O)(=O)O)c5cc(S(=O)(=O)O)cc(S(=O)(=O)O)c45)ccc3C)c2)c1 [SURAMIN] | – | – | – | – | inhibition at 10 µM [6]: 51.9%; inhibition at 10 µM [7]: 57.6% |
| CCC(C)n1ncn(-c2ccc(N3CCN(c4ccc(OCC5COC(Cn6cncn6)(c6ccc(Cl)cc6Cl)O5)cc4)CC3)cc2)c1=O (stereo not given) [ITRACONAZOLE] | 63 nM | 140 nM | 400 nM | 1.7% | GI50 [4]: 440 nM; IC50 [8]: 390 nM; inhibition [9]: Active; inhibition [10]: Active; IC50 [11]: 690 nM; IC50 [12]: 160 nM |
| CCC(C)n1ncn(-c2ccc(N3CCN(c4ccc(OCC5COC(C)(c6ccc(Cl)cc6Cl)O5)cc4)CC3)cc2)c1=O (stereo not given) | 140 nM | 170 nM | 23800 nM | 17.8% | IC50 [13]: > 10000 nM; inhibition [9]: Active; inhibition [10]: Active |
| CC[C@@H](C)n1ncn(-c2ccc(N3CCN(c4ccc(OCC5COC(Cn6cncn6)(c6ccc(Cl)cc6Cl)O5)cc4)CC3)cc2)c1=O (stereo not given in full) | 140 nM | 160 nM | 1700 nM | 3% | – |
| CCCn1ncn(-c2ccc(N3CCN(c4ccc(OCC5COC(Cn6cncn6)(c6ccc(Cl)cc6Cl)O5)cc4)CC3)cc2)c1=O (stereo not given) | – | – | 4700 nM | 58.5% | – |

Now from value to molecule, other results behind:

| IC50 [1] | IC50 [2] | SMILES | GI50 [3] | Activity [5] | further results |
| --- | --- | --- | --- | --- | --- |
| 850 nM | 71 nM | CCC(C)n1ncn(-c2ccc(N3CCN(c4ccc(OC[C@H]5CO[C@@](C)(c6ccc(Cl)cc6Cl)O5)cc4)CC3)cc2)c1=O (relative stereo) | 3690 nM | – | GI50 [4]: 2900 nM |
| 540 nM | 130 nM | CC[C@@H](C)n1ncn(-c2ccc(N3CCN(c4ccc(OC[C@H]5CO[C@](C)(c6ccc(Cl)cc6Cl)O5)cc4)CC3)cc2)c1=O | 12100 nM | – | inhibition [6]: inactive; inhibition [7]: inactive |
| 2400 nM | 24 nM | CC[C@@H](C)n1ncn(-c2ccc(N3CCN(c4ccc(OC[C@@H]5CO[C@](C)(c6ccc(Cl)cc6Cl)O5)cc4)CC3)cc2)c1=O | 12800 nM | – | GI50 [4]: 1000 nM; IC50 [8]: 290 nM; inhibition [6]: inactive; inhibition [7]: inactive |
| 6600 nM | 2800 nM | CC[C@@H](C)n1ncn(-c2ccc(N3CCN(c4ccc(OC[C@H]5CO[C@@](C)(c6ccc(Cl)cc6Cl)O5)cc4)CC3)cc2)c1=O | 65000 nM | – | – |
| 1100 nM | 2500 nM | CC[C@H](C)n1ncn(-c2ccc(N3CCN(c4ccc(OC[C@H]5CO[C@](C)(c6ccc(Cl)cc6Cl)O5)cc4)CC3)cc2)c1=O | 7700 nM | – | – |
| 1850 nM | 150 nM | CC[C@H](C)n1ncn(-c2ccc(N3CCN(c4ccc(OC[C@@H]5CO[C@](C)(c6ccc(Cl)cc6Cl)O5)cc4)CC3)cc2)c1=O | 2500 nM | – | GI50 [4]: 390 nM; IC50 [8]: 260 nM |
| 190 nM | 22 nM | CC[C@@H](C)n1ncn(-c2ccc(N3CCN(c4ccc(OC[C@@H]5CO[C@@](C)(c6ccc(Cl)cc6Cl)O5)cc4)CC3)cc2)c1=O | 53200 nM | – | GI50 [4]: 600 nM; IC50 [8]: 190 nM |
| > 10000 nM | 550 nM | CC[C@H](C)n1ncn(-c2ccc(N3CCN(c4ccc(OC[C@H]5CO[C@@](C)(c6ccc(Cl)cc6Cl)O5)cc4)CC3)cc2)c1=O | 78300 nM | – | – |
| 91 nM | 77 nM | CCC(C)n1ncn(-c2ccc(N3CCN(c4ccc(OC[C@@H]5CO[C@@](C)(c6ccc(Cl)cc6Cl)O5)cc4)CC3)cc2)c1=O (stereo not given in full) | 3320 nM | – | GI50 [4]: 2000 nM |
